Consider 27 compounds from ChEMBL document CHEMBL1138298, “Synthesis and evaluation of 7H-8,9-dihydropyrano[2,3-c]imidazo[1,2-a]pyridines as potassium-competitive acid blockers” (J Med Chem, 2007).

The subject of one series is Gastric gland. Description: Inhibition of acid secretion in rabbit intact gastric glands assessed as […] accumulation. As to conditions: Oryctolagus cuniculus. It is filed as functional, tissue-based. The method, boiled down:
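Isolated gastric glands in Krebs-Henseleit with 2 mg/mL rabbit serum albumin and 2 mg/mL glucose. Incubated 30 min at 37 °C, shaking, with 0.125 µM 14C-aminopyrine at pH 7.4, stimulated by 1 mM dibutyryl cAMP, inhibitor 3 nM-100 µM. Stopped by centrifugation. Accumulation taken from pellet/supernatant radioactivity ratio. IC50 from fitted inhibition equation.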

For series [1], the system named is Rattus norvegicus. Description: Inhibition of pentagastrin-stimulated acid secretion in perfused Ghosh Schild rat stomach at 3 umol/kg, intraduodenal. It is filed as functional. Set-up: scale not given: the % may be the effect or the level left. The gist of the method:
(§1)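 Anaesthetised rat with perfused stomach: 37 °C saline at 0.5 mL/min. Effluent titrated to pH 7 with 0.01 N NaOH in 15-min fractions. Secretion driven by continuous iv pentagastrin, 1 µg/kg (1.65 mL/h). Compound given intraduodenally in 2.5 mL/kg volume 60 min after infusion start. Body temperature held at 37.8-38 °C.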

Series [2] in a line: (§2) Inhibition of H+/K+ ATPase in hog gastric mucosa. The series is classed as tissue-based, Sus scrofa. The method, boiled down:
(§3)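 Hog gastric mucosa H+/K+-ATPase (0.5-1 µg/100 µL, with nigericin 1:1) in 4 mM Pipes/8 mM Tris pH 7.4, 0.25 M sucrose, 1 mM MgCl2, stimulated by 1 mM KCl. Compound 1e-4 to 1e-9 M final from DMSO stocks. Started with 1 mM Na-ATP, 30 min room temperature. Phosphate read by malachite green at 680 nm after 15 min.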

The test system of series [3] is Rattus norvegicus. Description: Inhibition of pentagastrin-stimulated acid secretion in perfused Ghosh Schild rat stomach at 0.3 umol/kg, intraduodenal. It is filed as functional. Further details: scale not given: the % may be the effect or the level left. The gist of the method:
as §1

A short description of series [4]: Dissociation constant, pKa of the compound. It is filed as physicochemical. The method, boiled down: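 Potentiometric cosolvent titration in 0.15 mol/L KCl, pH 2.0-11.0, 25 °C, methanol as cosolvent in varying portions; titrants 0.5 mol/L KOH and HCl.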
Series [5] can be described thus: Distribution coefficient, log D of the compound. The series is classed as physicochemical. As to conditions: octanol/water. The method, boiled down:
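Distribution between 1-octanol and aqueous KCl measured by potentiometric titration over pH 2.0-11.0 at 25 °C.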

Series [6] relates to Rattus norvegicus. Briefly: Inhibition of pentagastrin-stimulated acid secretion in perfused Ghosh Schild rat stomach at 1 umol/kg, intraduodenal. The series is classed as functional. Set-up: scale not given: the % may be the effect or the level left. The gist of the method: as §1
The species named for another series is Sus scrofa. Described as §2. The series is classed as tissue-based. The gist of the method:
as §3

Activity calls are given as the source filed them. The calls are words filed in the database; no cut-off is given here.

The term IC50 denotes the concentration that gives 50% inhibition. For `Cc1nc2c3c(c(C(N)=O)cn2c1C)CC[C@H](c1ccccc1)O3`, the IC50 with Gastric gland was 25100 nM. Also, in the series with Rattus norvegicus [1], the Activity is 30%.

The term pIC50 denotes the negative decadic logarithm of the IC50, by convention in mol/L. For the compound `Cc1nc2c3c(c(C(=O)N(C)C)cn2c1C)CC[C@H](c1ccccc1)O3`, the 50% inhibitory concentration (IC50) with Gastric gland was 2510 nM. For the same compound, the pIC50 in series [2] is 5.4. Besides, the Activity in the series with Rattus norvegicus [1] is 36%.

Turning to `CNC(=O)c1cn2c(C)c(C)nc2c2c1CC[C@@H](c1ccccc1)O2`, the Activity in the series with Rattus norvegicus [3] is reported as 62%. Moreover, the IC50 with Gastric gland was 2000 nM. In series [2], the pIC50 came to 6.3.

Broadly, the pKa is the negative logarithm of the acid dissociation constant. One may read the logD as lipophilicity at a set pH, counting ionised and neutral species. Consider `Cc1nc2c3c(c(C(=O)N4CC(O)C4)cn2c1C)CCC(c1ccccc1)O3` (racemic), for which the pKa in series [4] was 6.63. Further, in the series with Gastric gland, the 50% inhibitory concentration (IC50) was 63100 nM. The pIC50 in series [2] came out at 5.9. Moreover, the Activity in the series on Rattus norvegicus [1] amounted to 54%. The compound further registered a pH-dependent lipophilicity (logD) in series [5] of 2.19.

Consider `CCc1c(C)nc2c3c(c(C(=O)N(C)C)cn12)CC[C@H](c1ccccc1)O3`, for which, in the series with Gastric gland, the concentration for half-maximal inhibition (IC50) is 10000 nM. This compound showed a negative logarithm of the IC50 (pIC50) in series [2] of 4.4. This compound also returned an Activity in the series with Rattus norvegicus [1] of 20%.

`CCOC(=O)c1cn2c(C)c(C)nc2c2c1CCC(c1ccccc1)O2` (racemic) yielded an Activity in the series with Rattus norvegicus [6] of 34%. In series [4], the pKa was 6.35. The IC50 in the series with Gastric gland is 2510 nM. Further, in series [2], the negative logarithm of the IC50 (pIC50) is 6. This compound had a logD in series [5] of 4.56.

`Cc1nc2c3c(c(C(=O)O)cn2c1C)CCC(c1ccccc1)O3` (racemic) registered a pKa in series [4] of 2.65. In the series with Gastric gland, the IC50 is 25100 nM. For the same compound, in series [2], the negative-log IC50 (pIC50) was 5.2. In the series with Rattus norvegicus [1], the Activity is recorded as 15%. In series [5], this compound displayed a logD of 0.7.

Regarding `Cc1nc2c3c(c(C(=O)NC4CC4)cn2c1C)CC[C@H](c1ccccc1)O3`, in the series with Gastric gland, the IC50 is 2000 nM. This compound also gave a negative-log IC50 (pIC50) in series [2] of 5.1. Further, the Activity in the series with Rattus norvegicus [1] is on record as 40%.

`CC(=O)c1c(C)nc2c3c(c(C(=O)N(C)C)cn12)CCC(c1ccccc1)O3` (racemic) registered an Activity in the series on Rattus norvegicus [6] of 55%. This compound had a pKa in series [4] of 3.73. Also, in the series with Gastric gland, the result was inactive. Also, the pIC50 in series [2] is reported as below 4. Moreover, the log distribution coefficient (logD) in series [5] was found to be 2.55.

In the series with Rattus norvegicus [6], `Cc1nc2c3c(c(C(=O)NC4CC4)cn2c1C)CCC(c1ccccc1)O3` (racemic) yielded an Activity of 82%. The same compound displayed a pKa in series [4] of 6.69. Besides, the half-maximal inhibitory concentration (IC50) with Gastric gland is 1000 nM. The same compound displayed a pIC50 in series [2] of 6. In series [5], this compound returned a logD of 3.22.

Turning to `CC(=O)c1c(C)nc2c3c(c(C(=O)N(C)C)cn12)CC[C@H](c1ccccc1)O3`, the result in the series with Gastric gland was inactive. In series [2], this compound displayed a pIC50 below 4. Further, the Activity in the series with Rattus norvegicus [1] is 31%.

With `CNC(=O)c1cn2c(C)c(C)nc2c2c1CC[C@H](c1ccccc1)O2`, the concentration for half-maximal inhibition (IC50) with Gastric gland is 5010 nM. In addition, in series [2], the pIC50 is recorded as 4.4. The Activity with Rattus norvegicus [1] was 38%.

`Cc1nc2c3c(c(C(=O)N(C)C)cn2c1C)CCC(c1ccccc1F)O3` (racemic) yielded an Activity in the series on Rattus norvegicus [6] of 73%. In addition, in series [4], the pKa stood at 6.78. In the series with Gastric gland, the IC50 is 631 nM. Also, the pIC50 in series [2] is on record as 5.9. The compound also came in with a logD in series [5] of 2.8.

`CON(C)C(=O)c1cn2c(C)c(C)nc2c2c1CC[C@H](c1ccccc1)O2` registered a pIC50 in series [2] of 4.5. This compound also showed an Activity in the series with Rattus norvegicus [1] of 20%.

Compound `COCCNC(=O)c1c(C)nc2c3c(c(C(=O)N(C)C)cn12)CCC(c1ccccc1)O3` (racemic) yielded an Activity with Rattus norvegicus [6] of 54%. The compound also returned a pKa in series [4] of 4.38. Also, the result in the series filed under Sus scrofa was inactive. The same compound registered a pH-dependent lipophilicity (logD) in series [5] of 1.95.

Consider `Cc1nc2c3c(c(C(=O)N(C)C)cn2c1Br)CC[C@H](c1ccccc1)O3`, for which, in the series with Gastric gland, the 50% inhibitory concentration (IC50) is 31600 nM. The negative-log IC50 (pIC50) in series [2] is given as below 4. In the series on Rattus norvegicus [1], this compound displayed an Activity of 38%.

As for `Cc1nc2c3c(c(C(=O)N4CCC4)cn2c1C)CCC(c1ccccc1)O3` (racemic), in the series with Rattus norvegicus [6], the Activity is 75%. Moreover, in series [4], the pKa was determined as 6.64. Also, the IC50 with Gastric gland was 398 nM. In addition, the negative logarithm of the IC50 (pIC50) in series [2] came out at 6.2. For the same compound, the pH-dependent lipophilicity (logD) in series [5] was determined as 2.6.

`Cc1nc2c3c(c(C(=O)NC4CCC4)cn2c1C)CCC(c1ccccc1)O3` (racemic) registered an Activity in the series on Rattus norvegicus [6] of 26%. In addition, the pKa in series [4] was found to be 6.68. For the same compound, the IC50 in the series on Gastric gland was 398 nM. For the same compound, the negative logarithm of the IC50 (pIC50) in series [2] stood at 5.2. For the same compound, the pH-dependent lipophilicity (logD) in series [5] was found to be 3.76.

Take `Cc1nc2c3c(c(C(=O)N4CCC4)cn2c1C)CC[C@H](c1ccccc1)O3`: in the series with Gastric gland, the IC50 was 1580 nM. Further, in series [2], the negative-log IC50 (pIC50) was 5.1. Moreover, the Activity in the series with Rattus norvegicus [1] amounted to 37%.

`Cc1nc2c3c(c(C(=O)N4CCNCC4)cn2c1C)CCC(c1ccccc1)O3` (racemic) came in with an Activity with Rattus norvegicus [6] of 36%. The pKa in series [4] worked out at 6.44. The result in the series on Gastric gland was inactive. Also, the pIC50 in series [2] amounted to 5.3. The compound further had a logD in series [5] of 1.53.

Consider `CCc1c(C)nc2c3c(c(C(=O)N(C)C)cn12)CCC(c1ccccc1)O3` (racemic), for which, in the series with Rattus norvegicus [6], the Activity is given as 30%. Further, the pKa in series [4] is 6.7. The 50% inhibitory concentration (IC50) in the series with Gastric gland is 2000 nM. This compound returned a negative-log IC50 (pIC50) in series [2] of 5. The same compound yielded a pH-dependent lipophilicity (logD) in series [5] of 3.

In turn, `Cc1nc2c3c(c(C(=O)N(C)C)cn2c1C(=O)N(C)C)CCC(c1ccccc1)O3` (racemic) displayed an Activity in the series on Rattus norvegicus [6] of 26%. In addition, the pKa in series [4] was 4.51. In addition, the outcome in the series listed under Sus scrofa was inactive. In series [5], this compound showed a pH-dependent lipophilicity (logD) of 1.69.

In the series on Rattus norvegicus [6], `Cc1nc2c3c(c(C(=O)N(C)C)cn2c1CO)CCC(c1ccccc1)O3` (racemic) had an Activity of 55%. In series [4], this compound yielded a pKa of 5.86. For the same compound, in the series with Gastric gland, the IC50 is 31600 nM. Moreover, the pIC50 in series [2] worked out at 5.6. Further, the logD in series [5] was determined as 1.52.

For `Cc1nc2c3c(c(C(=O)N(C)C)cn2c1C)CC[C@H](c1ccccc1F)O3`, in the series with Gastric gland, the IC50 was 398 nM. Moreover, the pIC50 in series [2] turned out to be 5.3. In the series on Rattus norvegicus [1], this compound yielded an Activity of 42%.

For `Cc1nc2c3c(c(C(=O)N4CCCC4)cn2c1C)CC[C@H](c1ccccc1)O3`, the half-maximal inhibitory concentration (IC50) in the series on Gastric gland is 2510 nM. Besides, the pIC50 in series [2] is 4.5. In addition, in the series with Rattus norvegicus [1], the Activity was found to be 27%.

For the compound `Cc1nc2c3c(ccn2c1C)CCC(c1ccccc1)O3` (racemic), in the series on Rattus norvegicus [6], the Activity turned out to be 26%. This compound yielded a pKa in series [4] of 7.73. In the series on Gastric gland, the IC50 was 316 nM. The pIC50 in series [2] was 6.9. This compound also had a logD in series [5] of 3.5.

The compound `Cc1nc2c3c(c(C(=O)NS(C)(=O)=O)cn2c1C)CCC(c1ccccc1)O3` (racemic) gave a pKa in series [4] of 2.5. Also, the result with Gastric gland was inactive. The negative logarithm of the IC50 (pIC50) in series [2] stood at 4.2. The compound also displayed an Activity in the series on Rattus norvegicus [1] of 38%. In series [5], this compound returned a logD of 1.9.
